Assay results taken from ChEMBL document CHEMBL3286357, “Design, synthesis and pharmacological evaluation of novel substituted quinoline-2-carboxamide derivatives as human dihydroorotate dehydrogenase (hDHODH) inhibitors and anticancer agents” (Eur J Med Chem, 2014).

Experiments:
[1] = Antiproliferative activity against human Hep3B cells at 33.33 ug/ml for 24 hrs by MTT assay; format: functional, Hep 3B2
Method in brief: (§1)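 HEP-3B or A-375 cells were grown in DMEM with 10% FBS, 5% HBSS, penicillin, streptomycin and amphotericin B at 37 C and 5% CO2. Cells were seeded at 2 × 10^4 per well and preincubated for 24 h. They were then exposed to ten 1:3 serial dilutions from a top concentration of 100, made from 2% DMSO stocks. MTT was added for 3 h, formazan was dissolved in DMSO, and A550 was read. Wells were run in triplicate across three independent experiments. IC50 came from dose-response curves.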

A-375 [2] = test: Antiproliferative activity against human A375 cells at 0.05 ug/ml for 24 hrs by MTT assay; format: functional; details: A-375, 24 h; method in brief: as §1
[3] = Antiproliferative activity against human Hep3B cells at 0.14 ug/ml for 24 hrs by MTT assay; format: functional, Hep 3B2; method in brief: as §1
[4] = Antiproliferative activity against human Hep3B cells at 11.11 ug/ml for 24 hrs by MTT assay; format: functional, Hep 3B2; method in brief: as §1
[5] = Antiproliferative activity against human Hep3B cells at 0.01 ug/ml for 24 hrs by MTT assay; format: functional, Hep 3B2; method in brief: as §1
A-375 [6] = test: Antiproliferative activity against human A375 cells at 0.02 ug/ml for 24 hrs by MTT assay; format: functional; details: A-375, 24 h; method in brief: as §1
[7] = Antiproliferative activity against human Hep3B cells at 1.23 ug/ml for 24 hrs by MTT assay; format: functional, Hep 3B2; method in brief: as §1
A-375 [8] = test: Antiproliferative activity against human A375 cells at 100 ug/ml for 24 hrs by MTT assay; format: functional; details: A-375, 24 h; method in brief: as §1
A-375 [9] = test: Antiproliferative activity against human A375 cells at 1.23 ug/ml for 24 hrs by MTT assay; format: functional; details: A-375, 24 h; method in brief: as §1
[10] = Antiproliferative activity against human Hep3B cells at 0.05 ug/ml for 24 hrs by MTT assay; format: functional, Hep 3B2; method in brief: as §1
A-375 [11] = test: Antiproliferative activity against human A375 cells at 3.7 ug/ml for 24 hrs by MTT assay; format: functional; details: A-375, 24 h; method in brief: as §1
[12] = Antiproliferative activity against human Hep3B cells at 100 ug/ml for 24 hrs by MTT assay; format: functional, Hep 3B2; method in brief: as §1
A-375 [13] = test: Antiproliferative activity against human A375 cells at 0.41 ug/ml for 24 hrs by MTT assay; format: functional; details: A-375, 24 h; method in brief: as §1
A-375 [14] = test: Antiproliferative activity against human A375 cells at 0.14 ug/ml for 24 hrs by MTT assay; format: functional; details: A-375, 24 h; method in brief: as §1
A-375 [15] = test: Antiproliferative activity against human A375 cells at 11.11 ug/ml for 24 hrs by MTT assay; format: functional; details: A-375, 24 h; method in brief: as §1
A-375 [16] = test: Antiproliferative activity against human A375 cells at 0.01 ug/ml for 24 hrs by MTT assay; format: functional; details: A-375, 24 h; method in brief: as §1
[17] = Antiproliferative activity against human Hep3B cells at 3.7 ug/ml for 24 hrs by MTT assay; format: functional, Hep 3B2; method in brief: as §1
A-375 (human melanoma) = test: Antiproliferative activity against human A375 cells for 24 hrs by MTT assay; details: A-375, 24 h
A-375 [18] = test: Antiproliferative activity against human A375 cells at 33.33 ug/ml for 24 hrs by MTT assay; format: functional; details: A-375, 24 h; method in brief: as §1
HEP-3B (human hepatoma) = test: Antiproliferative activity against human Hep3B cells for 24 hrs by MTT assay
[19] = Antiproliferative activity against human Hep3B cells at 0.41 ug/ml for 24 hrs by MTT assay; format: functional, Hep 3B2; method in brief: as §1
[20] = Retention time of compound by HPLC analysis; format: physicochemical
[21] = Antiproliferative activity against human Hep3B cells at 0.02 ug/ml for 24 hrs by MTT assay; format: functional, Hep 3B2; method in brief: as §1

SMILES | IC50 (A-375 (human melanoma)) [µM] | IC50 (HEP-3B (human hepatoma)) [µM] | inhibition at 33.33 µg/mL [1] [%] | inhibition at 0.05 µg/mL (A-375 [2]) [%] | inhibition at 0.14 µg/mL [3] [%] | inhibition at 11.11 µg/mL [4] [%] | inhibition at 0.01 µg/mL [5] [%] | inhibition at 0.02 µg/mL (A-375 [6]) [%] | inhibition at 1.23 µg/mL [7] [%] | inhibition at 100 µg/mL (A-375 [8]) [%] | inhibition at 1.23 µg/mL (A-375 [9]) [%] | inhibition at 0.05 µg/mL [10] [%] | inhibition at 3.7 µg/mL (A-375 [11]) [%] | inhibition at 100 µg/mL [12] [%] | inhibition at 0.41 µg/mL (A-375 [13]) [%] | inhibition at 0.14 µg/mL (A-375 [14]) [%] | inhibition at 11.11 µg/mL (A-375 [15]) [%] | inhibition at 0.01 µg/mL (A-375 [16]) [%] | inhibition at 3.7 µg/mL [17] [%] | inhibition at 33.33 µg/mL (A-375 [18]) [%] | further results
Cc1c(C(=O)Nc2c(F)cc(-c3cccc(F)c3)cc2F)nc2ccc(F)cc2c1O | > 100 | 65.2 | 41.2 | 0.05 | 2.65 | 31.3 | -0.12 | -0.13 | 15.3 | 51.3 | 2.34 | 1.25 | 7.85 | 75.2 | 0.86 | 0 | 16.2 | -0.35 | 22.3 | 28.8 | inhibition at 0.41 µg/mL [19]: 4.85%; Retention_time [20]: 6.9 min; inhibition at 0.02 µg/mL [21]: 0.35%
Cc1ccc2nc(C(=O)Nc3c(F)cc(-c4cccc(F)c4)cc3F)c(C)c(O)c2c1 | > 100 | 90.5 | 37.3 | 0.96 | 2.34 | 25.5 | 0.22 | 0.38 | 11.2 | 56.4 | 3.04 | 1.52 | 16.2 | 68.3 | 1.35 | 1.06 | 17.9 | 0.1 | 19.2 | 26.5 | inhibition at 0.41 µg/mL [19]: 5.25%; Retention_time [20]: 8.8 min; inhibition at 0.02 µg/mL [21]: 0.98%
Cc1c(-c2ccc(-c3ccccc3F)cc2)nc2ccc(F)cc2c1C(=O)O [BREQUINAR SODIUM] | 10.2 | 8.1 | 52.3 | 2.65 | 4.52 | 46 | 0.23 | 1.02 | 21.4 | 74.6 | 26.3 | 2.05 | 33.2 | 68.3 | 18.4 | 3.48 | 46.6 | 0.18 | 34.2 | 59.7 | inhibition at 0.41 µg/mL [19]: 15.3%; inhibition at 0.02 µg/mL [21]: 0.65%

More lines, main results first:

IC50 (A-375 (human melanoma)) [µM] | IC50 (HEP-3B (human hepatoma)) [µM] | SMILES | inhibition at 33.33 µg/mL [1] [%] | inhibition at 0.05 µg/mL (A-375 [2]) [%] | inhibition at 0.14 µg/mL [3] [%] | inhibition at 11.11 µg/mL [4] [%] | inhibition at 0.01 µg/mL [5] [%] | inhibition at 0.02 µg/mL (A-375 [6]) [%] | inhibition at 1.23 µg/mL [7] [%] | inhibition at 100 µg/mL (A-375 [8]) [%] | inhibition at 1.23 µg/mL (A-375 [9]) [%] | inhibition at 0.05 µg/mL [10] [%] | inhibition at 3.7 µg/mL (A-375 [11]) [%] | inhibition at 100 µg/mL [12] [%] | inhibition at 0.41 µg/mL (A-375 [13]) [%] | inhibition at 0.14 µg/mL (A-375 [14]) [%] | inhibition at 11.11 µg/mL (A-375 [15]) [%] | inhibition at 0.01 µg/mL (A-375 [16]) [%] | inhibition at 3.7 µg/mL [17] [%] | inhibition at 33.33 µg/mL (A-375 [18]) [%] | further results
14.3 | > 100 | COc1ccc2nc(C(=O)Nc3c(F)cc(-c4cccc(F)c4)cc3F)c(C)c(C(=O)O)c2c1 | 7.24 | 1.05 | 0.02 | 2.34 | -0.68 | 0.13 | 1.05 | 58.7 | 10.2 | -0.66 | 24.6 | 28.3 | 3.87 | 2.06 | 35.2 | 0.05 | 1.62 | 44.5 | inhibition at 0.41 µg/mL [19]: 0.68%; Retention_time [20]: 6.9 min; inhibition at 0.02 µg/mL [21]: -0.57%
31.6 | 26 | Cc1ccc2nc(C(=O)Nc3c(F)cc(-c4cccc(F)c4)cc3F)c(C)c(C(=O)O)c2c1 | 41.2 | 0.35 | 6.34 | 35.6 | 0.36 | 0.02 | 21.3 | 37.3 | 3.65 | 2.11 | 9.25 | 75.2 | 1.53 | 0.98 | 19.2 | -1.05 | 31.3 | 26.3 | inhibition at 0.41 µg/mL [19]: 15.2%; Retention_time [20]: 7 min; inhibition at 0.02 µg/mL [21]: 1.05%
85.5 | 38.3 | Cc1c(C(=O)Nc2c(F)cc(-c3cccc(F)c3)cc2F)nc2ccc(OC(F)(F)F)cc2c1O | 41.2 | -0.13 | 2.01 | 37.9 | 0.32 | -0.35 | 17.2 | 25.6 | 1.57 | 1.05 | 2.06 | 80.3 | 1.02 | 0.06 | 11.3 | -0.68 | 26.4 | 12.3 | inhibition at 0.41 µg/mL [19]: 5.62%; Retention_time [20]: 6.3 min; inhibition at 0.02 µg/mL [21]: 0.67%
13.2 | 6.35 | COc1cccc2c1C(=O)c1c(O)c3c(c(O)c1C2=O)C[C@@](O)(C(=O)CO)C[C@@H]3O[C@H]1C[C@H](N)[C@H](O)[C@H](C)O1 [DOXORUBICIN] | 32.3 | -27.6 | 3.35 | 30.1 | 0.25 | 30.2 | 18.4 | 88.4 | -10.3 | 1.56 | 11.6 | 76.3 | -12.5 | -18.5 | 50.6 | -35.6 | 24.2 | 69.9 | inhibition at 0.41 µg/mL [19]: 11.4%; inhibition at 0.02 µg/mL [21]: 0.95%
